Assay results: ChEMBL document CHEMBL2062460, “Disubstituted thiourea derivatives and their activity on CNS: synthesis and biological evaluation” (Eur J Med Chem, 2012)
In brackets after ≈: the same amount, converted by molar mass. Activity calls are given as the source filed them. The calls are words filed in the database; no cut-off is given here.

Tests used:
Staphylococcus aureus [1] = test: Antibacterial activity against Staphylococcus aureus NCTC 4163 at 400 ug/disc after 18 hrs by disc diffusion method; type: functional; settings: for zone of inhibition at 400 µg/disc: NCTC 4163, 18 h, read-out: DIZ
Method in brief: (§1)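 Disc diffusion per CLSI on Mueller–Hinton II agar; 9 mm paper discs loaded from methanol or DMSO solutions to 400 µg per disc, dried; growth inhibition zone diameter read after 18 h at 35 °C.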

Staphylococcus aureus [2] = test: Antibacterial activity against Staphylococcus aureus ATCC 6538 at 400 ug/disc after 18 hrs by disc diffusion method; type: functional; settings: for zone of inhibition at 400 µg/disc: ATCC 6538, 18 h, read-out: DIZ; method in brief: as §1
Micrococcus luteus [3] = test: Antibacterial activity against Micrococcus luteus ATCC 10240 at 400 ug/disc after 18 hrs by disc diffusion method; type: functional; settings: ATCC 10240, 18 h, read-out: DIZ; method in brief: as §1
Escherichia coli [4] = test: Antibacterial activity against Escherichia coli ATCC 25922 at 400 ug/disc after 18 hrs by disc diffusion method; type: functional, organism-based; method in brief: as §1
Escherichia coli [5] = test: Antibacterial activity against Escherichia coli NCTC 8196 at 400 ug/disc after 18 hrs by disc diffusion method; type: functional, organism-based; method in brief: as §1
Pseudomonas aeruginosa [6] = test: Antibacterial activity against Pseudomonas aeruginosa ATCC 15442 at 400 ug/disc after 18 hrs by disc diffusion method; type: functional, organism-based; method in brief: as §1
Pseudomonas aeruginosa [7] = test: Antibacterial activity against Pseudomonas aeruginosa NCTC 6749 at 400 ug/disc after 18 hrs by disc diffusion method; type: functional, organism-based; method in brief: as §1
Pseudomonas aeruginosa [8] = test: Antibacterial activity against Pseudomonas aeruginosa ATCC 27853 at 400 ug/disc after 18 hrs by disc diffusion method; type: functional, organism-based; method in brief: as §1
Candida albicans = test: Antifungal activity against Candida albicans ATCC 10231 at 400 ug/disc after 18 hrs by disc diffusion method; type: functional, organism-based
Method in brief: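 Yeasts tested by disc diffusion (CLSI) on RPMI agar with 2% glucose; 9 mm paper discs bearing 400 µg compound from methanol or DMSO solution; inhibition zone diameter read after 18 h at 35 °C.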

Staphylococcus aureus [9] = test: Antibacterial activity against Staphylococcus aureus ATCC 6538 after 18 hrs by twofold serial agar dilution technique; type: functional; settings: ATCC 6538, 18 h
Method in brief: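 Twofold serial agar dilution on Mueller–Hinton II agar, following CLSI guidelines. Compounds were dissolved in methanol or DMSO and tested at final agar concentrations of 3.125–400 µg/mL. Final inoculum was 10^4 CFU/mL.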

Bacillus subtilis = test: Antibacterial activity against Bacillus subtilis ATCC 6633 after 18 hrs by twofold serial agar dilution technique; type: functional; settings: ATCC 6633, 18 h
Bacillus cereus = test: Antibacterial activity against Bacillus cereus ATCC 11778 after 18 hrs by twofold serial agar dilution technique; type: functional; settings: ATCC 11778, 18 h
Enterococcus hirae = test: Antibacterial activity against Enterococcus hirae ATCC 10541 after 18 hrs by twofold serial agar dilution technique; type: functional; settings: ATCC 10541, 18 h
Micrococcus luteus [10] = test: Antibacterial activity against Micrococcus luteus ATCC 9341 after 18 hrs by twofold serial agar dilution technique; type: functional; settings: ATCC 9341, 18 h
Staphylococcus aureus [11] = test: Antibacterial activity against methicillin-susceptible Staphylococcus aureus clinical isolate 267/08 after 18 hrs by twofold serial agar dilution technique; type: functional; settings: clinical isolate 267/08, 18 h
Method in brief: (§2)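 Clinical isolates came from patients in Warsaw Medical University Hospitals and were classed as methicillin-susceptible or -resistant. MIC was determined by twofold serial agar dilution on Mueller–Hinton II agar (CLSI), 3.125–400 µg/mL in agar, with compounds in methanol or DMSO. Inoculum was 10^4 CFU/mL and plates were read after 18 h at 35 °C.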

Staphylococcus aureus [12] = test: Antibacterial activity against methicillin-susceptible Staphylococcus aureus clinical isolate 269/08 after 18 hrs by twofold serial agar dilution technique; type: functional; settings: clinical isolate 269/08, 18 h; method in brief: as §2
Staphylococcus aureus [13] = test: Antibacterial activity against methicillin-resistant Staphylococcus aureus clinical isolate 307/08 after 18 hrs by twofold serial agar dilution technique; type: functional; settings: clinical isolate 307/08, 18 h; method in brief: as §2
Staphylococcus aureus [14] = test: Antibacterial activity against methicillin-resistant Staphylococcus aureus clinical isolate 329/08 after 18 hrs by twofold serial agar dilution technique; type: functional; settings: clinical isolate 329/08, 18 h; method in brief: as §2
Staphylococcus aureus [15] = test: Antibacterial activity against methicillin-resistant Staphylococcus aureus clinical isolate 325/09 after 18 hrs by twofold serial agar dilution technique; type: functional; settings: clinical isolate 325/09, 18 h; method in brief: as §2
Staphylococcus aureus [16] = test: Antibacterial activity against methicillin-resistant Staphylococcus aureus clinical isolate 357/09 after 18 hrs by twofold serial agar dilution technique; type: functional; settings: clinical isolate 357/09, 18 h; method in brief: as §2
[17] = system: Staphylococcus epidermidis; test: Antibacterial activity against methicillin-resistant Staphylococcus epidermidis clinical isolate 317/08 after 18 hrs by twofold serial agar dilution technique; type: functional; settings: clinical isolate 317/08, 18 h; method in brief: as §2
[18] = system: Staphylococcus epidermidis; test: Antibacterial activity against methicillin-resistant Staphylococcus epidermidis clinical isolate 318/08 after 18 hrs by twofold serial agar dilution technique; type: functional; settings: clinical isolate 318/08, 18 h; method in brief: as §2
[19] = system: Staphylococcus epidermidis; test: Antibacterial activity against methicillin-resistant Staphylococcus epidermidis clinical isolate 341/09 after 18 hrs by twofold serial agar dilution technique; type: functional; settings: clinical isolate 341/09, 18 h; method in brief: as §2
[20] = system: Staphylococcus epidermidis; test: Antibacterial activity against methicillin-resistant Staphylococcus epidermidis clinical isolate 342/09 after 18 hrs by twofold serial agar dilution technique; type: functional; settings: clinical isolate 342/09, 18 h; method in brief: as §2
[21] = system: Staphylococcus epidermidis; test: Antibacterial activity against methicillin-resistant Staphylococcus epidermidis clinical isolate 343/09 after 18 hrs by twofold serial agar dilution technique; type: functional; settings: clinical isolate 343/09, 18 h; method in brief: as §2
[22] = system: Staphylococcus epidermidis; test: Antibacterial activity against methicillin-resistant Staphylococcus epidermidis clinical isolate 377/09 after 18 hrs by twofold serial agar dilution technique; type: functional; settings: clinical isolate 377/09, 18 h; method in brief: as §2
[23] = system: Human immunodeficiency virus 1; test: Antiviral activity against HIV1 infected in human MT4 cells assessed as virus-induced cytopathogenicity after 4 days by MTT assay; type: functional, organism-based; settings: Human immunodeficiency virus 1, MT4, 96 h

Row | Compound | zone of inhibition at 400 µg/disc (Staphylococcus aureus [1]) [mm] | zone of inhibition at 400 µg/disc (Staphylococcus aureus [2]) [mm] | zone of inhibition at 400 µg/disc (Micrococcus luteus [3]) [mm] | diameter of the inhibition zone (DIZ) (Escherichia coli [4]) | diameter of the inhibition zone (DIZ) (Escherichia coli [5]) | diameter of the inhibition zone (DIZ) (Pseudomonas aeruginosa [6]) | diameter of the inhibition zone (DIZ) (Pseudomonas aeruginosa [7]) | diameter of the inhibition zone (DIZ) (Pseudomonas aeruginosa [8]) | diameter of the inhibition zone (DIZ) (Candida albicans) | MIC (Staphylococcus aureus [9]) [µg/mL] | MIC (Bacillus subtilis) [µg/mL] | MIC (Bacillus cereus) [µg/mL] | MIC (Enterococcus hirae) [µg/mL] | MIC (Micrococcus luteus [10]) [µg/mL] | MIC (Staphylococcus aureus [11]) [µg/mL] | MIC (Staphylococcus aureus [12]) [µg/mL] | MIC (Staphylococcus aureus [13]) [µg/mL] | MIC (Staphylococcus aureus [14]) [µg/mL] | MIC (Staphylococcus aureus [15]) [µg/mL] | MIC (Staphylococcus aureus [16]) [µg/mL] | further results
1 | Fc1cccc(NC(=S)Nc2nc[nH]n2)c1 | 16 | 15 | 40 | inactive | inactive | inactive | inactive | inactive | inactive | 100 (≈ 421 µM) | 50 (≈ 211 µM) | 50 (≈ 211 µM) | 400 (≈ 1690 µM) | 50 (≈ 211 µM) | 25 (≈ 105 µM) | 12.5 (≈ 52.7 µM) | 12.5 (≈ 52.7 µM) | 12.5 (≈ 52.7 µM) | 12.5 (≈ 52.7 µM) | 25 (≈ 105 µM) | –
2 | Fc1ccc(NC(=S)Nc2nc[nH]n2)cc1 | 14 | 14 | 23 | inactive | inactive | inactive | inactive | inactive | inactive | 50 (≈ 211 µM) | 12.5 (≈ 52.7 µM) | 6.25 (≈ 26.3 µM) | 400 (≈ 1690 µM) | 6.25 (≈ 26.3 µM) | 50 (≈ 211 µM) | 50 (≈ 211 µM) | 50 (≈ 211 µM) | 50 (≈ 211 µM) | 50 (≈ 211 µM) | 50 (≈ 211 µM) | MIC [17]: 50 µg/mL (≈ 211 µM); MIC [18]: 50 µg/mL (≈ 211 µM); MIC [19]: 100 µg/mL (≈ 421 µM); MIC [20]: 50 µg/mL (≈ 211 µM); MIC [21]: 50 µg/mL (≈ 211 µM); MIC [22]: 50 µg/mL (≈ 211 µM); EC50 [23]: > 100 µM
3 | S=C(Nc1nc[nH]n1)Nc1ccccc1Br | 11 | 12 | 15 | inactive | inactive | inactive | inactive | inactive | inactive | 50 (≈ 168 µM) | 12.5 (≈ 41.9 µM) | 25 (≈ 83.8 µM) | 400 (≈ 1340 µM) | 6.25 (≈ 21 µM) | 50 (≈ 168 µM) | 50 (≈ 168 µM) | 50 (≈ 168 µM) | 50 (≈ 168 µM) | 50 (≈ 168 µM) | 50 (≈ 168 µM) | MIC [17]: 100 µg/mL (≈ 335 µM); MIC [18]: 50 µg/mL (≈ 168 µM); MIC [19]: 100 µg/mL (≈ 335 µM); MIC [20]: 50 µg/mL (≈ 168 µM); MIC [21]: 50 µg/mL (≈ 168 µM); MIC [22]: 50 µg/mL (≈ 168 µM); EC50 [23]: > 100 µM
4 | S=C(Nc1ccccc1)Nc1nc[nH]n1 | – | – | 12 | inactive | inactive | inactive | inactive | inactive | inactive | 100 (≈ 456 µM) | 50 (≈ 228 µM) | 100 (≈ 456 µM) | 200 (≈ 912 µM) | 50 (≈ 228 µM) | 50 (≈ 228 µM) | 50 (≈ 228 µM) | 50 (≈ 228 µM) | 50 (≈ 228 µM) | 50 (≈ 228 µM) | 50 (≈ 228 µM) | diameter of the inhibition zone (DIZ) (Staphylococcus aureus [1]): inactive; diameter of the inhibition zone (DIZ) (Staphylococcus aureus [2]): inactive; MIC [17]: 100 µg/mL (≈ 456 µM); MIC [18]: 50 µg/mL (≈ 228 µM); MIC [19]: 100 µg/mL (≈ 456 µM); MIC [20]: 200 µg/mL (≈ 912 µM); MIC [21]: 50 µg/mL (≈ 228 µM); MIC [22]: 50 µg/mL (≈ 228 µM); EC50 [23]: > 100 µM
5 | S=C(Nc1ccc(Cl)cc1)Nc1nc[nH]n1 | 23 | 15 | 30 | inactive | inactive | inactive | inactive | inactive | inactive | 25 (≈ 98.5 µM) | 12.5 (≈ 49.3 µM) | 12.5 (≈ 49.3 µM) | 200 (≈ 788 µM) | 25 (≈ 98.5 µM) | 25 (≈ 98.5 µM) | 25 (≈ 98.5 µM) | 25 (≈ 98.5 µM) | 25 (≈ 98.5 µM) | 25 (≈ 98.5 µM) | 50 (≈ 197 µM) | MIC [17]: 25 µg/mL (≈ 98.5 µM); MIC [18]: 25 µg/mL (≈ 98.5 µM); MIC [19]: 12.5 µg/mL (≈ 49.3 µM); MIC [20]: 200 µg/mL (≈ 788 µM); MIC [21]: 25 µg/mL (≈ 98.5 µM); MIC [22]: 25 µg/mL (≈ 98.5 µM); EC50 [23]: > 47 µM
6 | Fc1ccccc1NC(=S)Nc1nc[nH]n1 | 12 | 12 | 38 | inactive | inactive | inactive | inactive | inactive | inactive | 200 (≈ 843 µM) | 100 (≈ 421 µM) | 100 (≈ 421 µM) | 400 (≈ 1690 µM) | 100 (≈ 421 µM) | > 400 | > 400 | > 400 | > 400 | > 400 | > 400 | –
